The results in this text go back to ChEMBL document CHEMBL2385045, “Discovery of novel 4-(2-fluorophenoxy)quinoline derivatives bearing 4-oxo-1,4-dihydrocinnoline-3-carboxamide moiety as c-Met kinase inhibitors” (Bioorg Med Chem, 2013).

Assay [1] has as its system SMMC-7721. The assay is described as follows: Cytotoxicity against c-Met-dependent human SMMC7721 cells assessed as growth inhibition after 72 hrs by MTT assay. Type of assay: functional, cell-based. The settings on record: SMMC-7721, 72 h. The method, boiled down: (§1)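 Cells grown in MEM with 10% FBS. About 4×10³ cells/well were seeded and incubated 24 h at 37 °C, 5% CO₂, then exposed to compound for 72 h. MTT was added (terminal 5 µg/mL) for 4 h at 37 °C, and formazan was dissolved in DMSO. IC50 is the mean of three determinations.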

Assay [2] can be described thus: Cytotoxicity against c-Met-dependent human U87MG cells assessed as growth inhibition after 72 hrs by MTT assay. Type of assay: functional, cell-based, U-87MG ATCC. As to conditions: U-87 MG. Summed up:
as §1

Assay [3] deals with MKN-45. Kind of assay: Cytotoxicity against c-Met-dependent human MKN45 cells assessed as growth inhibition after 72 hrs by MTT assay. As to conditions: MKN-45, 72 h. (Tetrazolium assays rely on reduction of a dye to a coloured formazan, in cell work by metabolically active cells.)
For assay [4], the system named is HT-29. Kind of assay: Cytotoxicity against c-Met-dependent human HT-29 cells assessed as growth inhibition after 72 hrs by MTT assay. The settings on record: HT-29, 72 h.
In assay [5] the test system is A549. Kind of assay: Cytotoxicity against c-Met-dependent human A549 cells assessed as growth inhibition after 72 hrs by MTT assay. As to conditions: A549, 72 h.
A short description of assay [6]: Cytotoxicity against c-Met-independent human H460 cells assessed as growth inhibition after 72 hrs by MTT assay. As to conditions: NCI-H460, 72 h.
Assay [7] deals with T1, Hepatocyte growth factor receptor (Homo sapiens, UniProt P08581). Kind of assay: Inhibition of c-Met (unknown origin). Summed up:
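HTRF kinase assay on plates precoated with 20 µg/mL poly(Glu,Tyr) 4:1. ATP (10 mM solution) in 50 mM HEPES pH 7.0 buffer with DTT, MgCl₂, MnCl₂ and 0.1% NaN₃. Compound in 1% DMSO; reaction started with purified kinase and run 30 min at 25 °C. Inhibition relative to enzyme and no-enzyme controls; IC50 from the inhibition curves.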

For assay [8], the target named is Vascular endothelial growth factor receptor 2 (Homo sapiens, UniProt P35968). The assay is described as follows: Inhibition of VEGFR-2 (unknown origin).
The target of assay [9] is T1, Hepatocyte growth factor receptor. Kind of assay: Inhibition of wild type GST-tagged c-Met kinase domain (1058 to 1365) (unknown origin) expressed in Sf9 cells by HTRF assay.

SMILES strings stand for the structures.

As usually defined, the IC50 is the concentration that gives 50% inhibition.

For `COc1cc2c(Oc3ccc(NC(=O)c4nn(-c5cccc(C(F)(F)F)c5)c5ccccc5c4=O)cc3F)ccnc2cc1OCCCN1CCCC1`, the IC50 in [1] is 0.63 µM; in [2], 0.85 µM; in assay [3], 0.19 µM; in [4] it was 0.78 µM; in assay [5], 0.3 µM; in assay [6], 1.04 µM.
Consider `COc1cc2c(Oc3ccc(NC(=O)c4nn(-c5cccc(F)c5)c5ccccc5c4=O)cc3F)ccnc2cc1OCCCN1CCCCC1`, for which the IC50 in assay [1] stood at 2.02 µM; in assay [2], 2.46 µM; in assay [3], 0.14 µM; in assay [4] it was 1.88 µM; in [5] it was 0.11 µM; in assay [6], 0.91 µM.
In the case of `COc1cc2c(Oc3ccc(NC(=O)c4nn(-c5ccccc5C(F)(F)F)c5ccccc5c4=O)cc3F)ccnc2cc1OCCCN1CCOCC1`, the IC50 came to 0.84 µM in assay [1]; 1.48 µM in assay [2]; 0.02 µM in assay [3]; 0.51 µM in assay [4]; 0.06 µM in [5]; 0.08 µM in assay [6].
As to `COc1cc2c(Oc3ccc(NC(=O)c4nn(-c5ccc(F)cc5)c5ccccc5c4=O)cc3F)ccnc2cc1OCCCN1CCC(C)CC1`, the concentration for half-maximal inhibition (IC50) is 0.93 µM in assay [1]; 1.12 µM in assay [2]; 0.17 µM in [3]; 0.46 µM in [4]; 0.15 µM in assay [5]; 0.89 µM in [6].
As to `COc1cc2c(Oc3ccc(NC(=O)c4nn(-c5ccc(Cl)c(C(F)(F)F)c5)c5ccccc5c4=O)cc3F)ccnc2cc1OCCCN1CCC(C)CC1`, the IC50 in assay [1] stood at 0.37 µM; in [2] it was 0.54 µM; in assay [3], 0.14 µM; in assay [4] it was 0.49 µM; in assay [5], 0.24 µM; in assay [6], 0.11 µM.
Turning to `COc1cc2c(Oc3ccc(-c4cnc(Nc5ccccc5)n(C)c4=O)cc3F)ccnc2cc1OCCCN1CCOCC1`, the IC50 in assay [7] amounted to 0.0049 µM.
With `COc1cc2c(Oc3ccc(NC(=O)c4nn(-c5ccccc5Cl)c5ccccc5c4=O)cc3F)ccnc2cc1OCCCN1CCCCC1`, the IC50 in [1] is 0.42 µM; in assay [2], 0.49 µM; in assay [3], 0.05 µM; in assay [4], 0.26 µM; in [5], 0.043 µM; in [6] it was 0.073 µM.
In the case of `COc1cc2c(Oc3ccc(NC(=O)c4nn(-c5cccc(C(F)(F)F)c5)c5ccccc5c4=O)cc3F)ccnc2cc1OCCCN1CCCCC1`, the IC50 came to 0.33 µM in assay [1]; 1.62 µM in assay [2]; 0.27 µM in assay [3]; 0.56 µM in assay [4]; 0.31 µM in [5]; 1.03 µM in assay [6].
Consider `COc1cc2c(Oc3ccc(NC(=O)c4nn(-c5ccc(Cl)cc5)c5ccccc5c4=O)cc3F)ccnc2cc1OCCCN1CCCCC1`, for which the IC50 in [1] was determined as 0.33 µM; in assay [2] it was 1.62 µM; in [3], 0.23 µM; in assay [4], 2.12 µM; in assay [5] it was 0.2 µM; in assay [6], 0.64 µM.
For the compound `COc1cc2c(Oc3ccc(NC(=O)c4nn(-c5ccccc5F)c5ccccc5c4=O)cc3F)ccnc2cc1OCCCN1CCC(C)CC1`, the IC50 in assay [1] is 0.95 µM; in assay [2], 1.21 µM; in assay [3] it was 0.58 µM; in assay [4] it was 0.78 µM; in assay [5], 0.33 µM; in [6] it was 0.29 µM.
On to `COc1cc2c(Oc3ccc(NC(=O)c4nn(-c5ccccc5OC(F)(F)F)c5ccccc5c4=O)cc3F)ccnc2cc1OCCCN1CCOCC1`, for which the concentration for half-maximal inhibition (IC50) in [2] is 1.04 µM; in [3], 0.76 µM; in assay [4] it was 1.12 µM; in [5], 0.48 µM; in assay [6], 0.62 µM.
For `COc1cc2c(Oc3ccc(NC(=O)c4nn(-c5ccccc5C(F)(F)F)c5ccccc5c4=O)cc3F)ccnc2cc1OCCCN1CCCCC1`, the IC50 was determined as 1.35 µM in assay [1]; 1.16 µM in [2]; 0.027 µM in [3]; 0.56 µM in assay [4]; 0.055 µM in [5]; 0.081 µM in assay [6].
Turning to `COc1cc2c(Oc3ccc(NC(=O)c4nn(-c5c(Cl)cccc5Cl)c5ccccc5c4=O)cc3F)ccnc2cc1OCCCN1CCC(C)CC1`, the IC50 in assay [1] worked out at 0.82 µM; in assay [2], 1.04 µM; in [3], 0.36 µM; in [4], 0.92 µM; in assay [5], 0.4 µM; in [6], 0.65 µM.
On to `COc1cc2c(Oc3ccc(NC(=O)c4nn(-c5c(Cl)cccc5Cl)c5ccccc5c4=O)cc3F)ccnc2cc1OCCCN1CCCC1`, for which the IC50 was determined as 0.84 µM in assay [1]; 1.25 µM in assay [2]; 0.35 µM in assay [3]; 1.05 µM in [4]; 0.35 µM in assay [5]; 0.37 µM in assay [6].
Turning to `COc1cc2c(Oc3ccc(NC(=O)c4nn(-c5ccccc5)c5ccccc5c4=O)cc3F)ccnc2cc1OCCCN1CCOCC1`, the IC50 in assay [1] is 1.13 µM; in assay [2] it was 1.46 µM; in assay [3], 0.96 µM; in assay [4], 1.17 µM; in assay [5], 0.57 µM; in assay [6] it was 0.69 µM.
With `COc1cc2c(Oc3ccc(NC(=O)c4nn(-c5ccc(Br)cc5)c5ccccc5c4=O)cc3F)ccnc2cc1OCCCN1CCCCC1`, the IC50 in assay [1] came out at 0.84 µM; in [2], 1.6 µM; in assay [3] it was 0.45 µM; in assay [4] it was 1.14 µM; in assay [5] it was 0.53 µM; in assay [6], 0.4 µM.
On to `COc1cc2c(Oc3ccc(NC(=O)c4nn(-c5ccccc5Br)c5ccccc5c4=O)cc3F)ccnc2cc1OCCCN1CCC(C)CC1`, for which the IC50 is 2.16 µM in assay [2]; 0.28 µM in assay [3]; 1.34 µM in [4]; 0.35 µM in assay [5]; 0.83 µM in assay [6].
`COc1cc2c(Oc3ccc(NC(=O)N4CCN(c5ccccc5)C4=O)cc3F)ccnc2cc1OCCCN1CCOCC1`: the IC50 in assay [8] came to 0.03 µM.
In the case of `COc1cc2c(Oc3ccc(NC(=O)c4nn(-c5ccccc5Cl)c5ccccc5c4=O)cc3F)ccnc2cc1OCCCN1CCOCC1`, the IC50 in assay [1] came to 0.92 µM; in assay [2], 1.69 µM; in assay [3], 0.01 µM; in assay [4], 0.24 µM; in [5] it was 0.03 µM; in assay [6], 0.01 µM.
As for `COc1cc2c(Oc3ccc(NC(=O)c4nn(-c5ccc(F)c(F)c5)c5ccccc5c4=O)cc3F)ccnc2cc1OCCCN1CCCC1`, the IC50 came out at 0.59 µM in assay [1]; 1.06 µM in assay [2]; 0.35 µM in [3]; 1.12 µM in [4]; 0.26 µM in assay [5]; 0.64 µM in assay [6].
As for `COc1cc2c(Oc3ccc(-c4cnc(Cc5ccccc5)n(C)c4=O)cc3F)ccnc2cc1OCCCN1CCOCC1`, inhibition in assay [9] was half-maximal at 0.0089 µM (IC50).
